Measurements of several laboratories.
Compare with care: the assays were run in different laboratories.
Target: Casein kinase I isoform gamma-3 (CSNK1G3, Homo sapiens, UniProt Q9Y6M4)

Compound	test	conditions	remaining binding [%]
O=C(c1ccc(Nc2ncc(Cl)c(-c3cc4ccccc4s3)n2)cc1)N1CCC(N2CCCC2)CC1	binding, competition with immobilised ligand	1 µM	100
CN(C)CC#Cc1ccc(OCCCc2sc(N3CCc4cccc(C(=O)Nc5nc6ccccc6s5)c4C3)nc2C(=O)O)c(F)c1	cell-free assay, competition with immobilised ligand	1 µM	100
COc1ncc2cc3ccccc3nc2c1C#N	cell-free assay, competition with immobilised ligand	5 µM	96
N[C@@H]1CCN(c2nccc(-c3cnn4ncccc34)n2)C1	binding	1 µM	100
CC(=O)N1CCC(c2ccc(C(=O)NC3=NCCN3)cc2C(F)(F)F)CC1	cell-free assay, competition with immobilised ligand	1 µM	100
CN(C)c1nccc(-c2cnc3ncccn23)n1	binding	1 µM	70
CS(=O)(=O)N1CCCC(NC(=O)[C@H](CCC2CCCCC2)NC(=O)c2ccc(CNc3ncnc4c3nnn4-c3ccccc3)cc2)C1 (some centres unmarked)	cell-free assay, competition with immobilised ligand	0.1 µM	100
COc1cnc(Nc2cccc(S(N)(=O)=O)c2)nc1N1CCN(c2ccccc2)C(=O)C1	binding, competition with immobilised ligand	1 µM	87
O=C(NCCCN1CCOCC1)c1ccc(Nc2nccc(-c3cc4ccccc4s3)n2)cc1	binding, competition with immobilised ligand	1 µM	88
CC1CCCN1c1nccc(-c2cnn3ncccc23)n1 (centres unmarked)	binding	1 µM	100
Nc1ncc2c(n1)-c1c([nH]c3ccc(C#CC4CC4)cc13)CCCC2	binding, competition with immobilised ligand	1 µM	93
c1cnn2ncc(-c3ccnc(N4CCC45COC5)n3)c2c1	binding	1 µM	100
N#Cc1ccc(Nc2ccc3[nH]c(=O)[nH]c3c2)c(Cl)c1	cell-free assay, competition with immobilised ligand	1 µM	99
O=C(c1ccc(Nc2ncc(Cl)c(-c3ccc(Cl)s3)n2)cc1)N1CCC(N2CCCC2)CC1	binding, competition with immobilised ligand	1 µM	100
O=C(NCC1CCOCC1)c1n[nH]cc1NC(=O)c1c(F)cccc1F	binding, competition with immobilised ligand	1 µM	78
O=C(NCc1ncc(C(F)(F)F)cc1Cl)c1ccc2c(c1)C1(CCS(=O)(=O)CC1)[C@H](C1CC1)N2S(=O)(=O)c1ccc(F)cc1	cell-free assay, competition with immobilised ligand	1 µM	100
CN(C)c1ncc(F)c(-c2cnn3ncccc23)n1	binding	1 µM	100
FC(F)(F)Oc1cccc(-c2cnc3ccc(-c4ccncc4)nn23)c1	cell-free assay, competition with immobilised ligand	5 µM	84
O=C1NC(c2ccccn2)Sc2ccccc21 (centres unmarked)	cell-free assay, competition with immobilised ligand	1 µM	100
C[C@@H]1CCN(c2nccc(-c3cnn4ncccc34)n2)C1	binding	1 µM	65
